How the values were obtained:
Hepatitis B virus = experiment: Antiviral activity against Hepatitis B virus infected in human 2.2.15 cells assessed as reduction of […] after 72 hrs by southern DNA hybridization method; assay type: functional, organism-based; conditions: HepG2 2.2.15, 72 h
CCRF-CEM = experiment: Mitochondrial DNA toxicity in human CEM cells; assay type: cell-based
Procedure, shortened: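 CEM cell lysates slot-blotted and hybridized with an mtDNA-specific probe, then reprobed with an Alu probe as internal control. Bands quantified by autoradiography and densitometry.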

MT2 = experiment: Cytotoxicity against human MT2 cells after 5 days by colorimetry; assay type: cell-based; conditions: MT2, 120 h
Procedure, shortened: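 Uninfected MT-2 cells coincubated with compounds for 5 days. Cytotoxicity by colorimetric quantitation.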

Hepatitis C virus [1] = experiment: Antiviral activity against Hepatitis C virus genotype 1b Con1 infected in human Huh-luc/neo-ET replicon cells assessed as reduction of replicon luciferase signal after 72 hrs by luciferase reporter assay; assay type: functional, organism-based, Hepacivirus hominis
Procedure, shortened: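 Replicon cells grown without G418, seeded at 5 × 10^3 per well, treated next day in duplicate with serial dilutions (DMSO control) at 37°C for 72 h. After a PBS wash, cells lysed in ice-cold passive lysis reagent and firefly luciferase RLU read as percent of compound-free control. EC50 by nonlinear regression of the dose-effect curve.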

[2] = test system: Human immunodeficiency virus 1; experiment: Antiviral activity against Human immunodeficiency virus 1 3B virus infected in human MT2 cells assessed as inhibition of virus-induced cytopathic effect by colorimetry; assay type: functional, organism-based
Procedure, shortened: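 MT-2 cells, 1 × 10^3 per well in triplicate, infected with HIV-1 IIIB at 0.1 TCID50/cell and cultured with compounds. Viral CPE quantified by MTT colorimetry after 5 days to estimate EC50.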

[3] = Cytotoxicity against human Huh-7 cells by luminescence based cell viability assay
[4] = Cytotoxicity against human HuH7 cells by luminescence based cell viability assay; parameters: species or system Huh-7
Procedure, shortened: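 Exponentially growing Huh-7 cells seeded at 1 × 10^4 per well and incubated with compounds for 3 days. Viability read by CellTiter-Glo luminescence, used for dark compounds that interfere with methylene blue absorbance at 595 nm. CC50 derived.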

Hepatitis C virus [5] = experiment: Antiviral activity against Hepatitis C virus genotype 1b Con1 infected in human Huh-luc/neo-ET replicon cells assessed as reduction of replicon luciferase signal after 72 hrs by luciferase reporter assay in presence of 5% fetal bovine serum; assay type: functional, organism-based, Hepacivirus hominis
Procedure, shortened: (§1)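 Huh-luc/neo-ET cells without G418, incubated with serially diluted compounds in medium containing 5%, 10%, 20% or 40% (vol/vol) FBS. Firefly luciferase read after 72 h. EC50 from dose-effect curves. The 0% value is a theoretical EC50 extrapolated from the plot of EC50 versus serum level. Means ± SD of three independent experiments.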

Hepatitis C virus [6] = experiment: Antiviral activity against Hepatitis C virus genotype 1b Con1 infected in human Huh-luc/neo-ET replicon cells assessed as reduction of replicon luciferase signal after 72 hrs by luciferase reporter assay in presence of 0% fetal bovine serum; assay type: functional, organism-based, Hepacivirus hominis; procedure, shortened: as §1
Cytochrome c = Cytochrome c (Homo sapiens, UniProt P99999); experiment: Binding affinity to Cytochrome C
Hepatitis C virus [7] = experiment: Antiviral activity against Hepatitis C virus genotype 1b Con1 infected in human Huh-luc/neo-ET replicon cells assessed as reduction of replicon luciferase signal after 72 hrs by luciferase reporter assay in presence of 20% fetal bovine serum; assay type: functional, organism-based, Hepacivirus hominis; procedure, shortened: as §1
Hepatitis C virus [8] = experiment: Antiviral activity against Hepatitis C virus genotype 1b Con1 infected in human Huh-luc/neo-ET replicon cells assessed as reduction of replicon luciferase signal after 72 hrs by luciferase reporter assay in presence of 40% fetal bovine serum; assay type: functional, organism-based, Hepacivirus hominis; procedure, shortened: as §1
Hepatitis C virus [9] = experiment: Antiviral activity against Hepatitis C virus genotype 2a JFH1 infected in human YSGR-JFH replicon cells assessed as inhibition of virus RNA level after 72 hrs by quantitative RT-PCR; assay type: functional, organism-based, Hepacivirus hominis; conditions: subtype 2a JFH1, 72 h
Procedure, shortened: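 YSGR-JFH genotype 2a subgenomic replicon cells (maintained with 400 μg/ml G418), 1 × 10^5 per well, incubated with DMSO, serially varied compound, or IFN-α-2a for 72 h. HCV RNA by qRT-PCR normalized to β-actin, as percent of mock-treated control. Mean ± SD of three independent experiments.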

Hepatitis C virus [10] = experiment: Antiviral activity against Hepatitis C virus genotype 1b Con1 infected in human Huh-luc/neo-ET replicon cells assessed as reduction of replicon luciferase signal after 72 hrs by luciferase reporter assay in presence of 10% fetal bovine serum; assay type: functional, organism-based, Hepacivirus hominis; procedure, shortened: as §1

Cytochrome c, sequence (P99999 whole entry): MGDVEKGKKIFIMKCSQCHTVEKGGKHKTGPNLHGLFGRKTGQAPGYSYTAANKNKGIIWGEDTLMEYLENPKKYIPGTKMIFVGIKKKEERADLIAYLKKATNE

Row | Compound | EC50 (Hepatitis B virus) [µM] | IC50 (CCRF-CEM) [µM] | CC50 (MT2) [µM] | EC50 (Hepatitis C virus [1]) [µM] | EC50 [2] [µM] | CC50 [3] [µM] | CC50 [4] [µM] | EC50 (Hepatitis C virus [5]) [µM] | EC50 (Hepatitis C virus [6]) [µM] | Kd (Cytochrome c) [µM] | EC50 (Hepatitis C virus [7]) [µM] | EC50 (Hepatitis C virus [8]) [µM] | EC50 (Hepatitis C virus [9]) [µM] | EC50 (Hepatitis C virus [10]) [µM]
1 | O=C(O)CNC(=O)c1ccc(-c2c3nc(c(-c4ccc(C(=O)NCC(=O)O)cc4)c4ccc([nH]4)c(-c4ccc(C(=O)NCC(=O)O)cc4)c4nc(c(-c5ccc(C(=O)NCC(=O)O)cc5)c5ccc2[nH]5)C=C4)C=C3)cc1 | > 10 | 15 | 3.2 | 1.8 | > 25 | 27 | > 50 |  |  |  |  |  |  | 
2 | O=C(O)c1ccc(-c2c3nc(c(-c4ccc(C(=O)O)cc4)c4ccc([nH]4)c(-c4ccc(C(=O)O)cc4)c4ccc([nH]4)c(-c4ccc(C(=O)O)cc4)c4nc2C=C4)C=C3)cc1 | > 10 | > 50 | > 25 | 0.243 | > 25 | > 50 | > 50 | 0.124 | 0.0482 | 0.95 | 0.513 | 0.948 | 1.9 | 0.243
3 | O=C(O)CNC(=O)c1cc(C(=O)NCC(=O)O)cc(-c2ccc(-c3c4nc(c(-c5ccc(-c6cc(C(=O)NCC(=O)O)cc(C(=O)NCC(=O)O)c6)cc5)c5ccc([nH]5)c(-c5ccc(-c6cc(C(=O)NCC(=O)O)cc(C(=O)NCC(=O)O)c6)cc5)c5nc(c(-c6ccc(-c7cc(C(=O)NCC(=O)O)cc(C(=O)NCC(=O)O)c7)cc6)c6ccc3[nH]6)C=C5)C=C4)cc2)c1 | > 10 | 12.5 | 15 | > 12.5 | 1.05 | > 50 | 12.5 |  |  |  |  |  |  | 
4 | O=C(O)c1ccc(-c2ccc(-c3c4nc(c(-c5ccc(-c6ccc(C(=O)O)cc6)cc5)c5ccc([nH]5)c(-c5ccc(-c6ccc(C(=O)O)cc6)cc5)c5ccc([nH]5)c(-c5ccc(-c6ccc(C(=O)O)cc6)cc5)c5nc3C=C5)C=C4)cc2)cc1 | > 10 | 6 | 25 | 0.877 | > 25 | 18.6 | 32.2 | 0.633 | 0.38 | 17 | 1.21 | 1.48 |  | 0.877
5 | O=C(O)CNC(=O)c1ccc(-c2ccc(-c3c4nc(c(-c5ccc(-c6ccc(C(=O)NCC(=O)O)cc6)cc5)c5ccc([nH]5)c(-c5ccc(-c6ccc(C(=O)NCC(=O)O)cc6)cc5)c5nc(c(-c6ccc(-c7ccc(C(=O)NCC(=O)O)cc7)cc6)c6ccc3[nH]6)C=C5)C=C4)cc2)cc1 | > 20 | > 50 | 13 | 0.148 | 1.5 | > 50 | > 50 |  |  |  |  |  |  | 
6 | COC(=O)[C@H](CC(=O)O)NC(=O)c1cc(C(=O)N[C@@H](CC(=O)O)C(=O)OC)cc(-c2ccc(-c3c4nc(c(-c5ccc(-c6cc(C(=O)N[C@@H](CC(=O)O)C(=O)OC)cc(C(=O)N[C@@H](CC(=O)O)C(=O)OC)c6)cc5)c5ccc([nH]5)c(-c5ccc(-c6cc(C(=O)N[C@@H](CC(=O)O)C(=O)OC)cc(C(=O)N[C@@H](CC(=O)O)C(=O)OC)c6)cc5)c5nc(c(-c6ccc(-c7cc(C(=O)N[C@@H](CC(=O)O)C(=O)OC)cc(C(=O)N[C@@H](CC(=O)O)C(=O)OC)c7)cc6)c6ccc3[nH]6)C=C5)C=C4)cc2)c1 | > 10 | 10 | > 25 | 2.5 | 4.1 |  | 12.5 |  |  | 1.7 |  |  |  | 
7 | O=C(O)c1cc(C(=O)O)cc(-c2c3nc(c(-c4cc(C(=O)O)cc(C(=O)O)c4)c4ccc([nH]4)c(-c4cc(C(=O)O)cc(C(=O)O)c4)c4nc(c(-c5cc(C(=O)O)cc(C(=O)O)c5)c5ccc2[nH]5)C=C4)C=C3)c1 |  | 25 | > 50 | 13.6 | > 100 | > 50 | > 50 |  |  |  |  |  |  | 
8 | O=C(O)c1cccc(-c2ccc(-c3c4nc(c(-c5ccc(-c6cccc(C(=O)O)c6)cc5)c5ccc([nH]5)c(-c5ccc(-c6cccc(C(=O)O)c6)cc5)c5nc(c(-c6ccc(-c7cccc(C(=O)O)c7)cc6)c6ccc3[nH]6)C=C5)C=C4)cc2)c1 | > 20 | 22 | > 25 | 0.764 | > 25 | 42.3 | 13 |  |  |  |  |  |  | 
